High-throughput results as filed in PubChem BioAssay.
AP complement: orthogonal test for alternative complement pathway inhibitors; Human serum alternative complement pathway, LPS-coated ELISA, C3 deposition; tested in compound mixtures; inhibition, % at 5 µM; hit rate 0.08% among 62,000; AID 1235;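 active = inhibition above 30% in each of the two pooled mixtures holding the compound, so the lower value exceeds 30%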;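 also: 0% = serum in Mg-EGTA without compound and 100% = EDTA serum blank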
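Medium: diluted human serum in Mg2+-EGTA GVB++. Assay system: human serum complement alternative pathway, C3 deposition onto LPS. Also added: Plate-bound LPS. Technique: Anti-C3 ELISA, OD 450 nm. Measure: percent inhibition. Incubation: 1 h at 37 °C. Dosing: 5 µM each compound, pools of ten, 50 µM per pool.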
RORA act: activators of human nuclear receptor RORA | CHO-K1 Gal4-RORA LBD luciferase reporter, luminescence; percent increase over mock-subtracted basal signal | activation, % at 10 µM | hit rate 1.5% among 65,000;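 active = activation above the mean of all tested compounds plus 3 SD, cut at about 49% in these data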;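 also: 0% = DMSO-treated RORA cells and 100% = added signal equal to DMSO minus mock-transfected cells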
E coli RNAP: Escherichia coli RNA polymerase inhibition; P0A8V2; E. coli RNA polymerase, fluorescence transcription assay; inhibition, %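 (tested at 10 µM)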; hit rate 0.2% among 62,000; AID 559; in the data active = inhibition above about 20%;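 also: 0% = enzyme without compound and 100% = no enzyme blank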
MMP-13 inhibitor: inhibitors of human MMP13; P45452; MMP-13 fTHP FRET cleavage, Mca fluorescence; inhibition, % at 4 µM; hit rate 0.07% among 65,000; AID 570;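 active = inhibition above the mean of compound-free control plate wells plus 3 SD, cut at about 14% in these data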;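 also: 0% = DMSO wells and 100% = wells with reference MMP-13 inhibitor after basal subtraction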
HePTP inh: human HePTP phosphatase inhibition; hit rate 0.64% among 110,000; P35236; recombinant HePTP phosphatase activity, OD absorbance; AID 521; inhibition, % at 20 µM; in the data active = inhibition above about 50%;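 also: plate controls were vehicle for no effect and reference inhibitor for full effect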
SF-1 act: activators of human nuclear receptor SF-1; Q13285; CHO-K1 Gal4-SF-1 LBD luciferase reporter; % increase over DMSO SF-1-specific signal; activation, % at 10 µM; hit rate 1.9% among 65,000; AID 522;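 active = activation above the mean activation of all tested compounds plus 3 SD, cut at about 50% in these data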
Target sequence (Q13285 whole entry, looked up, the tested form may be a part): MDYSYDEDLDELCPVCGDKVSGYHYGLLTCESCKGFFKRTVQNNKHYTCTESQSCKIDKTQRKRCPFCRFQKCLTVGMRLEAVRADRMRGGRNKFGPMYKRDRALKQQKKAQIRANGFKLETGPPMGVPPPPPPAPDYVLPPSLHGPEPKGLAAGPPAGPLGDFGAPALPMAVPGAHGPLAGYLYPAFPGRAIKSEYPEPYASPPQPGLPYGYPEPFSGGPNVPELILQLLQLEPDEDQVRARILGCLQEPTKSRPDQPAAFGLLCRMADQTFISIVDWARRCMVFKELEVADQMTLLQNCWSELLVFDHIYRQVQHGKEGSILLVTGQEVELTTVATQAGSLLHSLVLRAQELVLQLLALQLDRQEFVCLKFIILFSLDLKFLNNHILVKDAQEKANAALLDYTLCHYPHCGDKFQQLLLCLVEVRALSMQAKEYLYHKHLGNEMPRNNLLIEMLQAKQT
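Material: CHO-K1 cells with Gal4–hSF-1 LBD chimera plus Gal4-driven luciferase / Input: 4,000 CHO-K1 cells per well / Incubation: compound exposure 20 h at 37 °C / Signal: luminescence read 15 min after SteadyLite luciferase reagent, after room-temperature equilibration / Read-out: percent activation versus DMSO / Benchmarks: DMSO negative control and −SF1 background wells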
An asterisk follows results filed as active; . = no result shown; ! = not active in a repeat. Compounds with a hit are over-represented: about 2.4% of the library has one in this group of screens.

SMILES	AP complement	RORA act	E coli RNAP	MMP-13 inhibitor	HePTP inh	SF-1 act
CCC(=O)C1=C(N2CCOCC2)CC(C)(C)CC1=O	.	.	.	.	-1	.
CC(=O)c1ccc(NC(=O)c2ccc3c(c2)C(=O)N(c2ccccc2C)C3=O)cc1	.	.	.	.	1	.
O=C(CSc1nc2ccccc2[nH]1)c1ccc(-c2ccccc2)cc1	.	.	.	.	0	.
Brc1ccc(N2COc3ccc4ccccc4c3C2)cc1	.	.	.	.	2	.
O=C(NCc1ccco1)c1cc(-c2cccs2)on1	9	67*	-3	1	7	28
CS(=O)(=O)N1CCN(c2nc3ccccc3s2)CC1	23	58*	-2	0	0	28
COc1ccc(-c2coc3cc(O)ccc3c2=O)cc1OC	27	78*	-9	-19	8	37
C=CCNc1nc(-c2ccc(OC)cc2OC)cs1	-2	52*	8	0	0	102*
COc1ccc(-c2nc(C#N)c(NCc3ccc(C)cc3)o2)cc1OC	22	-1	1	-156	8	4
CCOC(=O)C1CCCN(c2nc3ccccc3nc2C(C#N)C(=O)OCCOC)C1 (configuration not stated)	.	-2	9	2	-1	-5
Cc1ccc(C)n1Cc1ccc(C(=O)O)cc1	.	2	19	4	104*!	17
Cn1ccnc1/C=C(/OC(=O)c1ccc(Cl)cc1)c1ccc(Cl)cc1	.	.	.	.	-2	.
CCCN1C(=O)c2cc(C(=O)NC3CCCCCC3)ccc2C1O (configuration not stated)	5	.	11	.	1	.
Cc1ccc(-c2nc3cccnc3s2)cc1NC(=O)c1ccco1	.	21	.	-1	.	59*
CCC(C)c1ccc(O)c(N)c1 (configuration not stated)	14	1	28*	6	2	-14
O=C1NN(c2ccccc2)C(=O)/C1=C/c1ccco1	.	.	.	.	-5	.
